Measurements from different studies.
Compare with care: the assays were run in different laboratories.
Medium: plasma

| Compound | system | setting | quantity | value |
| --- | --- | --- | --- | --- |
| CO[C@H]1CC[C@H](N2C(=O)CNc3ncc(-c4ccc(C(C)(C)O)nc4)nc32)CC1 | human | oral, 7.5 mg, patients | Vd/F | 235 L |
| CCNCCCNC/C=C\CNCCCNCC | human | intravenous, 150 mg, patients, infusion | Vd | 1.55 L/kg |
| c1cnc2ccc(Nc3nc(NC4CC4)c4nc[nH]c4n3)cc2c1 | human | oral, 200 mg/m², patients | Vd/F | 267 L |
| CC(C)(Sc1ccncc1-c1ccc(C#N)c2ccccc12)C(=O)O | male human | oral, 40 mg, single dose, fasted, healthy volunteers | Vd/F | 280 L |
| COc1ccc([C@@H]2CN(C(=O)[C@@H](O)CO)C[C@@]2(C)[C@@H](C)O)cc1OC1CN(c2ccc(C)cn2)C1 | human | oral, 10 mg, single dose, healthy volunteers | Vd/F | 57.6 L |
| C[C@@]1(c2cc(NC(=O)c3ccc(C#N)cn3)ccc2F)C=CSC(N)=N1 | human | oral, 150 mg, single dose | Vd/F | 247 L |
| COc1cc(C(=O)NC2CCN(C)CC2)c(F)cc1Nc1ncc(C(F)(F)F)c(Oc2cccc3c2C(=O)N(C)C3)n1 | human | oral, 25 mg, single dose, patients | Vd/F | 331 L |
| Cc1cc(Nc2cc(N3CCN(C)CC3)nc(/C=C/c3ccccc3)n2)n[nH]1 | human | oral, 350 mg/m², patients | Vd/F | 2340 L |
